# Hit rate of the full screen: of about 200,000 compounds, about 2,000 (1%) were called active.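 How the source made its calls: active means inhibition above the campaign mean inhibition of all tested compounds plus 3 SD (cut at about 20% in these data); inactive means the rest.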 The list comes from a sample in which actives are over-represented; it also holds similar structures and randomly drawn compounds.
# Molecular target: Neuropeptide Y receptor type 1 (Homo sapiens) (UniProt P25929)
# Experiment: NPY-Y1 receptor antagonists, primary screen, cell-based (AID 1040);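 further: 0% = DMSO wells given NPY plus isoproterenol and 100% = isoproterenol alone without NPY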
# Conditions: HEK293-CNG Y1 cells, membrane potential fluorescence; at 3.6 µM; active compounds read high
# Summary of the method: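 material = HEK293 cells with Y1 receptor plus CNG channel | also added = NPY 25 nM then isoproterenol 1 µM plus Ro 20-1724 25 µM | schedule = dye 3 h, compound 60 min room temperature, stimulation 45 min | measured by = membrane potential fluorescence | benchmarks = high control isoproterenol alone, low control NPY with isoproterenol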
# Sequence of Neuropeptide Y receptor type 1 (Homo sapiens) (P25929 whole entry, looked up): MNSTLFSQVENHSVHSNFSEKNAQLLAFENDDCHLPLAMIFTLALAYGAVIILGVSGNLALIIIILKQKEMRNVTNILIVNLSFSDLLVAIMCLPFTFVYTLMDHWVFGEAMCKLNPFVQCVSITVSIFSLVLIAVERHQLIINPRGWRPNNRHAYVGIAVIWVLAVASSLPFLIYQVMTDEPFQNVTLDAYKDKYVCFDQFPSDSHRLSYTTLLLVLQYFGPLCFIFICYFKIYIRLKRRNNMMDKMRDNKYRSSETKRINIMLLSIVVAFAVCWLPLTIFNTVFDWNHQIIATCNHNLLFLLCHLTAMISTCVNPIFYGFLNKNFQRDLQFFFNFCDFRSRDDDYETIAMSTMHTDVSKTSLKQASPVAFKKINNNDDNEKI
row,Compound,inhibition
1,CCc1nnc(NS(=O)(=O)c2ccc(N=Cc3c(O)n(-c4ccccc4)c(=O)[nH]c3=O)cc2)s1,12.6% (inactive)
2,CCOC(=O)c1c(N)n(CCN2CCOCC2)c2nc3ccccc3nc12,-2.58% (inactive)
3,CC(C)Oc1cccc(C(=O)C2CCCN(C3CCOCC3)C2)c1 (stereo not given),1.82% (inactive)
4,COc1ccc(C(=O)C2CCCN(Cc3ccc(C)s3)C2)cc1OC (stereo not given),-3.61% (inactive)
5,O=C(CN1CCCC1=O)NCCc1ccccc1,-2.4% (inactive)
6,COc1cc(Cn2c(N)c(C(=O)NCc3ccco3)c3nc4ccccc4nc32)cc(OC)c1OC,-7.12% (inactive)
7,NC(=O)Cn1cc(C(=O)c2ccccc2F)c2ccccc21,4.87% (inactive)
8,N=c1ccccn1Cc1ccccc1,-3.41% (inactive)
9,CCOC(=O)c1c(N)n(Cc2ccccc2)c2nc3ccccc3nc12,26.8% (active)
10,N#Cc1ccc(Cn2cc(C(=O)c3ccco3)c3ccccc32)cc1,21.4% (active)

# — PubChem BioAssay AID1040 (The Scripps Research Institute Molecular Screening Center, 2008)
